Here are results for 14 molecules from ChEMBL document CHEMBL1131177, “A novel class of orally active non-peptide bradykinin B2 receptor antagonists. 4. Discovery of novel frameworks mimicking the active conformation” (J Med Chem, 1998).

The target of assay [1] is T1, B2 bradykinin receptor (Homo sapiens, UniProt P30411).
T1 sequence (P30411 whole entry): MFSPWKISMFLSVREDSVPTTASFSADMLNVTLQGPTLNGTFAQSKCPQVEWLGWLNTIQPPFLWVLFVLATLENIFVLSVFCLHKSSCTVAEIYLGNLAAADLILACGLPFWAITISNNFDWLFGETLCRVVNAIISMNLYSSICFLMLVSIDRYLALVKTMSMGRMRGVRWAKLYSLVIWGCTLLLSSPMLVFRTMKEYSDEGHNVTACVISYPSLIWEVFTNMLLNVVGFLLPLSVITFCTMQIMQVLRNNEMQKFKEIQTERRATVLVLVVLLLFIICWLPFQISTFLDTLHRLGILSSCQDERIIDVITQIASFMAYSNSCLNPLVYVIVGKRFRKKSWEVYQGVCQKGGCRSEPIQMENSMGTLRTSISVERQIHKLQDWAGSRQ
The assay can be described thus: Inhibition of the specific binding of [3H]BK to human recombinant Bradykinin receptor B2 expressed in CHO cells. Type of assay: cell-based. Put shortly:
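Intact CHO (dhfr-) cells stably expressing human B2, seeded at 3.0 × 10^4 cells/well and cultured 1 day. Incubated with 1.0 nM [3H]BK and compound, 2 h at 4 °C, in HEPES/N-methyl-D-glucamine buffer pH 7.2 with bacitracin, enalaprilat, BSA. Cells solubilized in SDS/NaOH for scintillation counting. Nonspecific binding defined with 1 µM BK. Run three times.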

For assay [2], the target named is T2, B2 bradykinin receptor (Cavia porcellus, UniProt O70526).
T2 sequence (O70526 whole entry): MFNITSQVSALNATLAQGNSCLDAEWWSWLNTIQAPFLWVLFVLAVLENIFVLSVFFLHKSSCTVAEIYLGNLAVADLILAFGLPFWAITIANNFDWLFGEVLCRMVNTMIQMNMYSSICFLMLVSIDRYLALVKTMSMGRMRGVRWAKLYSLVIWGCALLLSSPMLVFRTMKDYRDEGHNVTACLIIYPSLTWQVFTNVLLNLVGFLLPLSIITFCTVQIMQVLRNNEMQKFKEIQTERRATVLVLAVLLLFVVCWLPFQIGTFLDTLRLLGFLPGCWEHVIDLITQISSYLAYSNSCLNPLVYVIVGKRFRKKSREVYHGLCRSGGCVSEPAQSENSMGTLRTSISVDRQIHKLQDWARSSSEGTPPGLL
The assay can be described thus: Inhibition of the specific binding of [3H]BK to Bradykinin receptor B2 in guinea pig ileum membrane preparations. Type of assay: cell membranes. A digest of the protocol:
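Male Hartley guinea pig ileum membranes (100000g pellet) at 0.2 mg protein/mL in pH 6.8 TES buffer with phenanthroline, bacitracin, DTT, captopril, BSA. Incubated with 0.06 nM [3H]BK plus varying compound concentrations, 60 min, room temperature. Filtration harvest, scintillation counting. Nonspecific binding defined with 1 µM unlabeled BK. IC50 as mean of at least three determinations.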

The next assay has as its system Cavia porcellus. The assay can be described thus: Antagonistic activity in inhibiting BK-induced bronchoconstriction in guinea pigs by oral administration at 1 mg/kg dose. Type of assay: functional. Put shortly:
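Male Hartley guinea pigs (470-750 g), fasted overnight, anesthetized with pentobarbital 30 mg/kg ip, ventilated 10 mL/kg at 60 breaths/min; alcuronium 0.5 mg/kg iv, propranolol 10 mg/kg sc. BK 5 µg/kg iv; peak rise in insufflation pressure (modified Konzett–Rössler). Compound in 0.5% methylcellulose given via esophageal cannula; BK repeated 30 min later. % inhibition vs vehicle group; n = 3-4/dose.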

In the case of `Cc1ccc2cccc(OCc3c(Cl)ccc(-n4cccc4CNC(=O)/C=C/c4ccc(N5CCCC5=O)cc4)c3Cl)c2n1`, the IC50 on B2 bradykinin receptor [1] is 0.41 nM; on B2 bradykinin receptor [2], 0.58 nM. The inhibition in vivo at 1 mg/kg with Cavia porcellus was determined as 36%.
For `CNC(=O)c1ccc(/C=C/C(=O)NC/C=C\c2ccc(Cl)c(COc3cccc4ccc(C)nc34)c2Cl)cc1`, the IC50 amounted to 14 nM at B2 bradykinin receptor [1] and 17 nM at B2 bradykinin receptor [2].
For the molecule `CNC(=O)c1ccc(/C=C/C(=O)NCC(=O)N(C)c2ccc(Cl)c(COc3cccc4ccc(C)nc34)c2)cc1`, the IC50 on B2 bradykinin receptor [1] came out at 110 nM; on B2 bradykinin receptor [2], 5.1 nM.
For the molecule `Cc1ccc2cccc(OCc3c(Cl)ccc(N(C)C(=O)CNC(=O)/C=C/c4ccc(/C=C/c5ccncc5)nc4)c3Cl)c2n1`, the IC50 came to 0.51 nM at B2 bradykinin receptor [1] and 0.76 nM at B2 bradykinin receptor [2]. For the same molecule, the inhibition in vivo at 1 mg/kg with Cavia porcellus was 87.3%.
On to `CNC(=O)c1ccc(/C=C/C(=O)NCc2sccc2-c2ccc(C)c(COc3cccc4ccc(C)nc34)c2C)cc1`, for which the figures for the IC50 at B2 bradykinin receptor [1] and on B2 bradykinin receptor [2] were 5.8 nM and 2.8 nM, respectively.
As for `CNC(=O)c1ccc(/C=C/C(=O)NCc2cccn2-c2ccc(Cl)c(COc3cccc4ccc(C)nc34)c2Cl)cc1`, the IC50 at B2 bradykinin receptor [1] was 0.26 nM; on B2 bradykinin receptor [2] it was 0.64 nM. This molecule gave an inhibition in vivo at 1 mg/kg in the assay with Cavia porcellus of 67.9%.
For `Cc1ccc2cccc(OCc3c(Cl)ccc(N(C)C(=O)CNC(=O)/C=C/c4ccc(N5CCCC5=O)cc4)c3Cl)c2n1`, in that order: 3.2 nM, 0.55 nM and 85.3%.
For the molecule `CC(=O)Nc1ccc(/C=C/C(=O)NCc2cccn2-c2ccc(Cl)c(COc3cccc4ccc(C)nc34)c2Cl)cn1`, the IC50 at B2 bradykinin receptor [1] worked out at 0.37 nM; on B2 bradykinin receptor [2] it was 0.56 nM. In the assay with Cavia porcellus, this molecule showed an inhibition in vivo at 1 mg/kg of 82.1%.
Turning to `CC(=O)Nc1ccc(/C=C/C(=O)NCC(=O)Nc2ccc(Cl)c(COc3cccc4ccc(C)nc34)c2Cl)cn1`, the IC50 was 4200 nM on B2 bradykinin receptor [1] and 280 nM at B2 bradykinin receptor [2].
For `CNC(=O)c1ccc(/C=C/C(=O)NCC=Cc2ccc(Cl)c(COc3cccc4ccc(C)nc34)c2Cl)cc1`, in that order: 710 nM and 220 nM.
As for `CNC(=O)c1ccc(/C=C/C(=O)NCc2ccccc2-c2ccc(C)c(COc3cccc4ccc(C)nc34)c2C)cc1`, the IC50 on B2 bradykinin receptor [1] was 2.6 nM.
`CNC(=O)c1ccc(/C=C/C(=O)NCC(=O)N(C)c2cccc(COc3cccc4ccc(C)nc34)c2C)cc1`: the IC50 came to 150 nM at B2 bradykinin receptor [1] and 17 nM on B2 bradykinin receptor [2].
For `CNC(=O)c1ccc(/C=C/C(=O)Nc2cccc(-c3ccc(C)c(COc4cccc5ccc(C)nc45)c3C)c2)cc1`, in that order: above 10000 nM and 94 nM.
For `CNC(=O)c1ccc(/C=C/C(=O)NCC(=O)N(C)c2ccc(OC)c(COc3cccc4ccc(C)nc34)c2OC)cc1`, in that order: 210 nM and 17 nM.
